SMILES strings stand for the structures.

Data set [1] concerns the target T1, DNA polymerase alpha catalytic subunit (Homo sapiens, UniProt P09884).
T1 sequence (P09884 whole entry): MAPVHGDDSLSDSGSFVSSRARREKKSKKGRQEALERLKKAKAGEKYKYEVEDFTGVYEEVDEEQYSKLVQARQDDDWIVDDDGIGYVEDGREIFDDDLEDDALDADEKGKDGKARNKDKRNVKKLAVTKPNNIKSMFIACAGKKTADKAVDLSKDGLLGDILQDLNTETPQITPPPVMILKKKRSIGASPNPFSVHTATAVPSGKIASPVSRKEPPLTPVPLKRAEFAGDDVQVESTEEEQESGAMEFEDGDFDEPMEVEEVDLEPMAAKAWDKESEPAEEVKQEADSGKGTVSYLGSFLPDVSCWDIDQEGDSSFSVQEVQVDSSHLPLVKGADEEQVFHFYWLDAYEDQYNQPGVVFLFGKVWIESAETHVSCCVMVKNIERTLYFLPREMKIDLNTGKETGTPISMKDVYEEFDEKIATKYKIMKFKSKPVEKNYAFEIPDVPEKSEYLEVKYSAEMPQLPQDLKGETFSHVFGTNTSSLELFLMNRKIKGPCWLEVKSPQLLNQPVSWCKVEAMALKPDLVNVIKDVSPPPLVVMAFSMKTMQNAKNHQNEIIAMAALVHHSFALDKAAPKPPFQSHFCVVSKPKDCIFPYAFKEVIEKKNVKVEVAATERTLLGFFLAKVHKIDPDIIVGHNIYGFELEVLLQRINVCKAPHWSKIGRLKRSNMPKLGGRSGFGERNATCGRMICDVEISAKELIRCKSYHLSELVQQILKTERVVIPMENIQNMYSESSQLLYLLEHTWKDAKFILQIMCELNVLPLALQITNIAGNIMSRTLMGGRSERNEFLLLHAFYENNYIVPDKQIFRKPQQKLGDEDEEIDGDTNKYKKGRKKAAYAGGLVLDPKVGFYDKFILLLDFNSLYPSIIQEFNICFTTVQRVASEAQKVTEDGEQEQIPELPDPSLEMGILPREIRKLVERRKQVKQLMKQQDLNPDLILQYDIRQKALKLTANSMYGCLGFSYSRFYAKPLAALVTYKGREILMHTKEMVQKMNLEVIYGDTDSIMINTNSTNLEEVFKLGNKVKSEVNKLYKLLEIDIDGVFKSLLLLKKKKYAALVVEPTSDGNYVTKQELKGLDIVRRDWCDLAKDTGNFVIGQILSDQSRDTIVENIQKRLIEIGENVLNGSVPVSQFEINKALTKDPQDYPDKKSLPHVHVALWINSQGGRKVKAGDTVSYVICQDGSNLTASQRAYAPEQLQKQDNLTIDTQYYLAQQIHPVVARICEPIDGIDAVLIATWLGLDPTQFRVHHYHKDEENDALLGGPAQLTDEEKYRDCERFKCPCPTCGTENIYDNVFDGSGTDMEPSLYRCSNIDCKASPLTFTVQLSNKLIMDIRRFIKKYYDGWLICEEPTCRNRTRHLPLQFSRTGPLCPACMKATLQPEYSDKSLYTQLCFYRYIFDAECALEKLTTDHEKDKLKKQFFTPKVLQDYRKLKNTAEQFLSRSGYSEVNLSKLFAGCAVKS
The experiment in a line: Inhibition of human alpha DNA polymerase (95 uL) activity in a solution containg […] HEPES (pH 7.5) upon incubation for 12 minutes at 26 degrees C with the compound dissolved in DMSO.

The nature of data set [2]: Toxicity on uninfected human foreskin fibroblast cells determined in microscopic evaluation and quantitative neutral red dye uptake assay. The class given is cell-based. Conditions: uninfected human foreskin fibroblast (HFF) cells. A digest of the protocol:
(§1)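 Uninfected cells were seeded as subconfluent monolayers and exposed to compound for 3 days. Viability was judged both by microscopic inspection and by quantitative neutral red dye uptake, giving CC50.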

The next data set relates to HFF. The experiment in a line: Antiviral activity against human cytomegalovirus (Davis strain) grown on human foreskin fibroblast cells determined by reduction in plaque formation upon incubation at 37 degrees C with the compound dissolved in DMSO. The class given is functional, cell-based.
Data set [3] is described as follows: Toxicity on uninfected African green monkey kidney cells determined in microscopic evaluation and quantitative neutral red dye uptake assay. It is filed as cell-based. Conditions: chlorocebus sabaeus, uninfected African green monkey kidney (Vero) cells. In short, it runs like this:
as §1

Data set [4] deals with T2, DNA polymerase catalytic subunit (Varicella-zoster virus (strain Dumas) (HHV-3) (Human herpesvirus 3), UniProt P09252).
T2 sequence (P09252 whole entry): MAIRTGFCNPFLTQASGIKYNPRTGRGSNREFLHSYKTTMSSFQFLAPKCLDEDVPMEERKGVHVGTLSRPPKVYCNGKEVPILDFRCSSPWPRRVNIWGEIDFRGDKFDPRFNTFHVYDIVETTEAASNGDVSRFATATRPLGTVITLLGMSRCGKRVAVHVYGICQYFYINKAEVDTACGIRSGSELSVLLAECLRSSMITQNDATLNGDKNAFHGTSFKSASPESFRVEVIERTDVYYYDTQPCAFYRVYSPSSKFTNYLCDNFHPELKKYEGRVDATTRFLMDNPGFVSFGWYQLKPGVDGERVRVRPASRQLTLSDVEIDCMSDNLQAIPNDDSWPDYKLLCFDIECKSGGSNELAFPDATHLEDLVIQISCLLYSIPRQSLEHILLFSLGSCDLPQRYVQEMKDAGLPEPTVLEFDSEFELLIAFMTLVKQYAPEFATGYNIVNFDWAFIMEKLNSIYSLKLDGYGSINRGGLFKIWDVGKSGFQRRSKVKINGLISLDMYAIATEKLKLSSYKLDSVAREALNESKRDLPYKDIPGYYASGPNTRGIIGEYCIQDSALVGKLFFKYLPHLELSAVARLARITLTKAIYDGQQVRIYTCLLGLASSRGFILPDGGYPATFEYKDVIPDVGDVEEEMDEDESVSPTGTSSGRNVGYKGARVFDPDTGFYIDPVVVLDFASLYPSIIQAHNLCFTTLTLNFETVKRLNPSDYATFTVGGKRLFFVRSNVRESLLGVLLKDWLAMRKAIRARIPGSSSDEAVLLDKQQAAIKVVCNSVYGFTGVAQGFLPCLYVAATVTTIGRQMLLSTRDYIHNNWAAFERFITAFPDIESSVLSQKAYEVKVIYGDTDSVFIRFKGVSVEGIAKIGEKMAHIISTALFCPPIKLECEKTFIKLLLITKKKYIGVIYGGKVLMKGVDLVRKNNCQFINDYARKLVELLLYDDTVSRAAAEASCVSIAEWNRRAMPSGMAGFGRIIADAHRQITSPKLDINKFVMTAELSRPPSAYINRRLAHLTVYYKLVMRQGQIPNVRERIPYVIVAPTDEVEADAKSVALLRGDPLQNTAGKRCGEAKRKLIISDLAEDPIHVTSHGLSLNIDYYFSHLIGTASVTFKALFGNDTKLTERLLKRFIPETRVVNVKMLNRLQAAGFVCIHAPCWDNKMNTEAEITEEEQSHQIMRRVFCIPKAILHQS
The experiment in a line: Inhibition of Varicella-Zoster virus DNA polymerase (95 uL) activity in a solution containing […] HEPES (pH 7.5), incubation for 12 minutes at 26 degrees C. The arrangement: species or system Human alphaherpesvirus 3.

In the case of `Cn1cc(C(=O)NCc2ccc(Cl)cc2)c(=O)c2cc(CN3CCOCC3)ccc21`, the half-inhibitory concentration (IC50) (usually the concentration that inhibits the measured activity by half) is > 40000 nM in data set [1] and 900 nM in the data set on HFF. In addition, the 50% cytotoxic concentration (CC50) in data set [2] and in data set [3] was > 100000 nM each time.

As for `O=C(NCc1ccc(Cl)cc1)c1cnc2ccc(CCCO)cc2c1O`, the IC50 in data set [1] was > 40000 nM; in data set [4] it was 70 nM; in the data set on HFF, 1000 nM. Moreover, the cytotoxic concentration (CC50) in data set [2] and in data set [3] was > 100000 nM each time.

With `Cn1cc(C(=O)NCc2ccc(Cl)cc2)c(=O)c2cc(CN3CCOCC3)sc21`, the half-maximal inhibitory concentration (IC50) is > 40000 nM in data set [1], 770 nM in data set [4] and 800 nM with HFF. The CC50 in data set [2] and in data set [3] was > 100000 nM throughout.

For the origin of these results see ChEMBL document CHEMBL1141075, “4-Oxo-4,7-dihydrothieno[2,3-b]pyridines as non-nucleoside inhibitors of human cytomegalovirus and related herpesvirus polymerases” (J Med Chem, 2005).
